Key:
[1] = Terminal half life in human urine treated with monohydroxy derivative of OXC at 250 mg, iv administered as infusion over 30 mins by high-performance liquid chromatography; assay type: ADME, organism-based; details: read-out: beta t1/2 (converted)
How it was run: (§1)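 250 mg racemic MHD infused intravenously over 30 min to 12 healthy adults. Plasma was drawn at 0 to 30 min and up to 72 h, and urine was fractionated to 72 h. Enantioselective HPLC was used. Renal clearance was Ae/AUC; Vss was CL_T·MRT (AUMC/AUC). Urinary half-life came from log-linear slopes between 4–18 h and 40–64 h.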

[2] = Drug excretion in human urine assessed as total amount of drug eliminated treated with oxcarbazepine at 300 mg, po administered as one-film coated tablet by high-performance liquid chromatography; assay type: ADME, organism-based; details: read-out: Ae
How it was run: (§2)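 300 mg oral tablet given to 12 healthy adults. Urine was collected in fractions up to 72 h and kept at 2–8 °C, then frozen at -20 °C. Analytes were measured by HPLC before and after β-glucuronidase hydrolysis (pH 6.7, 37 °C, about 15 h). Renal clearance was Ae/plasma AUC. Urinary terminal half-life came from log-linear slopes between 4–18 h and 40–64 h.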

[3] = Terminal half life in human urine treated with oxcarbazepine at 300 mg, po administered as one-film coated tablet by high-performance liquid chromatography; assay type: ADME, organism-based; details: read-out: beta t1/2 (converted); how it was run: as §2
[4] = Renal clearance in human at 200 mg, iv administered as single dose by high-performance liquid chromatography; assay type: ADME, organism-based, Kidney; details: in vivo
How it was run: (§3)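 Pilot ascending-dose study: one subject per level received single intravenous racemic MHD (150, 200, 250 mg). Urine was pooled 0–72 h, and unchanged drug was measured by HPLC as percent of dose excreted. Renal clearance was the amount excreted unchanged divided by plasma AUC.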

[5] = Total plasma clearance in human at 200 mg, iv administered as single dose by high-performance liquid chromatography; assay type: ADME, organism-based
How it was run: (§4)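 Pilot study: single intravenous racemic MHD at 150, 200 or 250 mg, one subject per dose. Plasma was sampled to 72 h and analysed by HPLC. Total plasma clearance was computed as Dose/AUC, with AUC from the linear trapezoidal rule.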

[6] = AUC (0 to 72 hrs) in human at 200 mg, iv administered as single dose by high-performance liquid chromatography; assay type: ADME, organism-based; parameters: dose 200 mg, time < 72 hr, route intravenous; details: plasma
How it was run: (§5)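 Pilot ascending-dose study: one healthy subject per level received 150, 200 or 250 mg racemic MHD intravenously as a single dose. Plasma was sampled to 72 h and assayed by non-enantioselective and enantioselective HPLC. AUC(0-72h) was computed by the linear trapezoidal method.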

[7] = Drug excretion in human urine assessed as total amount of drug eliminated at 200 mg, iv administered as single dose measured for 72 hrs post-dose by high-performance liquid chromatography; assay type: ADME, organism-based; details: read-out: Ae; how it was run: as §3
[8] = Drug excretion in human urine assessed as total amount of drug eliminated at 250 mg, iv administered as single dose measured for 72 hrs post-dose by high-performance liquid chromatography; assay type: ADME, organism-based; details: read-out: Ae; how it was run: as §3
[9] = Total plasma clearance in human at 150 mg, iv administered as single dose by high-performance liquid chromatography; assay type: ADME, organism-based; how it was run: as §4
[10] = AUC (0 to 72 hrs) in human at 150 mg, iv administered as single dose by high-performance liquid chromatography; assay type: ADME, organism-based; parameters: dose 150 mg, time < 72 hr, route intravenous; details: plasma; how it was run: as §5
[11] = Drug excretion in human urine assessed as total amount of drug eliminated at 150 mg, iv administered as single dose measured for 72 hrs post-dose by high-performance liquid chromatography; assay type: ADME, organism-based; details: read-out: Ae; how it was run: as §3
[12] = AUC in human at 250 mg, iv administered as infusion over 30 mins by non-enantiospecific assay based high-performance liquid chromatography; assay type: ADME, organism-based; parameters: time < 0.5 hr, dose 250 mg, route intravenous; details: plasma
How it was run: (§6)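 Crossover of 12 healthy adults: 250 mg racemic MHD infused intravenously over 30 min versus a 300 mg oral tablet, with at least one week of washout. Plasma MHD was measured by non-enantioselective HPLC-UV at 210 nm after C18 solid-phase extraction (LOQ 0.1 µmol/L). Bioavailability f was the dose-corrected ratio of oral to intravenous AUC.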

[13] = Renal clearance in human at 250 mg, iv administered as single dose by high-performance liquid chromatography; assay type: ADME, organism-based, Kidney; details: in vivo; how it was run: as §3
[14] = AUC (0 to 72 hrs) in human at 250 mg, iv administered as single dose by high-performance liquid chromatography; assay type: ADME, organism-based; parameters: dose 250 mg, time < 72 hr, route intravenous; details: plasma; how it was run: as §5
[15] = Renal clearance in human at 150 mg, iv administered as single dose by high-performance liquid chromatography; assay type: ADME, organism-based, Kidney; details: in vivo; how it was run: as §3
[16] = Total plasma clearance in human at 250 mg, iv administered as single dose by high-performance liquid chromatography; assay type: ADME, organism-based; how it was run: as §4
[17] = Total plasma clearance in human treated with monohydroxy derivative of OXC at 200 mg, iv administered as single dose by high-performance liquid chromatography; assay type: ADME, organism-based; how it was run: as §4
[18] = Renal clearance in human treated with monohydroxy derivative of OXC at 250 mg, iv administered as infusion over 30 mins by high-performance liquid chromatography; assay type: ADME, organism-based, Kidney; details: in vivo; how it was run: as §1
[19] = Volume of distribution at steady state in human treated with monohydroxy derivative of OXC at 250 mg, iv administered as infusion over 30 mins by high-performance liquid chromatography; assay type: ADME, organism-based; details: in vivo, read-out: Vdss; how it was run: as §1
[20] = AUC (0 to 72 hrs) in human treated with monohydroxy derivative of OXC at 200 mg, iv administered as single dose by high-performance liquid chromatography; assay type: ADME, organism-based; parameters: time < 72 hr, dose 200 mg, route intravenous; details: plasma; how it was run: as §5
[21] = Renal clearance in human treated with oxcarbazepine at 300 mg, po administered as one-film coated tablet by high-performance liquid chromatography; assay type: ADME, organism-based, Kidney; details: in vivo; how it was run: as §2
[22] = AUC (0 to 32/48 hrs) in human treated with oxcarbazepine at 300 mg, po administered as one-film coated tablet by high-performance liquid chromatography; assay type: ADME, organism-based; details: plasma
How it was run: (§7)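 Healthy adults (6 male, 6 female), single 300 mg film-coated tablet by mouth, fasting, in a randomized two-way crossover with at least one week of washout. Venous heparinized blood was drawn at 0–72 h. Plasma was separated at 2200 g and stored at -80 °C. Non-enantioselective and enantioselective HPLC were used. Cmax/tmax were the observed peak; AUC was by linear trapezoidal rule.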

[23] = AUC (0 to 72 hrs) in human treated with monohydroxy derivative of OXC at 250 mg, iv administered as single dose by high-performance liquid chromatography; assay type: ADME, organism-based; parameters: dose 250 mg, time < 72 hr, route intravenous; details: plasma; how it was run: as §5
[24] = Apparent terminal half life in human plasma treated with monohydroxy derivative of OXC at 250 mg, iv administered as infusion over 30 mins by high-performance liquid chromatography; assay type: ADME, organism-based; details: read-out: betat1/2(app) (converted)
How it was run: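 Healthy adult volunteers (6 male, 6 female), randomized two-way crossover with at least one week washout; single 250 mg racemic MHD infused i.v. over 30 min. Heparinized plasma sampled 0–30 min then 1–72 h after start of infusion, stored -80 C; enantiomers quantified by enantioselective HPLC.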

[25] = AUC (0 to 72 hrs) in human treated with monohydroxy derivative of OXC at 150 mg, iv administered as single dose by high-performance liquid chromatography; assay type: ADME, organism-based; parameters: dose 150 mg, time < 72 hr, route intravenous; details: plasma; how it was run: as §5
[26] = Total plasma clearance in human treated with monohydroxy derivative of OXC at 250 mg, iv administered as single dose by high-performance liquid chromatography; assay type: ADME, organism-based; how it was run: as §4
[27] = Total plasma clearance in human treated with monohydroxy derivative of OXC at 150 mg, iv administered as single dose by high-performance liquid chromatography; assay type: ADME, organism-based; how it was run: as §4
[28] = Cmax in human treated with oxcarbazepine at 300 mg, po administered as one-film coated tablet by high-performance liquid chromatography; assay type: ADME, organism-based; parameters: dose 300 mg, route oral; details: in vivo; how it was run: as §7
[29] = Tmax in human at 300 mg, po administered as one-film coated tablet by high-performance liquid chromatography; assay type: ADME, organism-based; details: in vivo; how it was run: as §7
[30] = Cmax in human treated with monohydroxy derivative of OXC at 250 mg, iv administered as infusion over 30 mins by high-performance liquid chromatography; assay type: ADME, organism-based; parameters: dose 250 mg, route intravenous; details: in vivo
How it was run: (§8)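 Healthy adults (6 male, 6 female) in an open randomized two-way crossover with at least one week washout. Venous heparinized plasma was sampled at 0, 5, 10, 15, 20, 25 and 30 min and at 1-72 h after the start of infusion, and stored at -80 C. Analytes were measured by non-enantioselective and enantioselective HPLC. Tmax is the observed time of peak concentration, reported as a median.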

[31] = AUC in human at 300 mg, po administered as one-film coated tablet by high-performance liquid chromatography; assay type: ADME, organism-based; details: plasma; how it was run: as §7
Plasma = experiment: Drug level in human plasma at 400 mg, po; assay type: ADME, cell-free
[32] = Tmax in human treated with monohydroxy derivative of OXC at 250 mg, iv administered as infusion over 30 mins by high-performance liquid chromatography; assay type: ADME, organism-based; details: in vivo; how it was run: as §8
[33] = Oral bioavailability in human at 300 mg administered as one-film coated tablet by non-enantiospecific assay based high-performance liquid chromatography; assay type: ADME, organism-based; details: in vivo; how it was run: as §6
[34] = Cmax in human at 300 mg, po administered as one-film coated tablet by high-performance liquid chromatography; assay type: ADME, organism-based; parameters: dose 300 mg, route oral; details: in vivo; how it was run: as §7

## NC(=O)N1c2ccccc2C[C@H](O[C@@H]2O[C@H](C(=O)O)[C@@H](O)[C@H](O)[C@H]2O)c2ccccc21
[1]
  half-life: 9.9 h
[2]
  dose excreted: 38.8%
[3]
  half-life: 10.8 h

## NC(=O)N1c2ccccc2CC(O)c2ccccc21 (racemic) [LICARBAZEPINE]
[4]
  CL renal: 28.3 mL/min
[5]
  clearance: 92 mL/min
[6]
  AUC(0-t) at 72 h: 142 µM·h
[7]
  dose excreted at 72 h: 30.7%
[8]
  dose excreted at 72 h: 42.8%
[9]
  clearance: 90 mL/min
[10]
  AUC(0-t) at 72 h: 109 µM·h
[11]
  dose excreted at 72 h: 24.3%
[12]
  AUC at 0.5 h: 261 µM·h
[13]
  CL renal: 25 mL/min
[14]
  AUC(0-t) at 72 h: 280 µM·h
[15]
  CL renal: 21.8 mL/min
[16]
  clearance: 58.5 mL/min

## NC(=O)N1c2ccccc2C[C@H](O)c2ccccc21 [ESLICARBAZEPINE]
[17]
  clearance: 71.2 mL/min
[18]
  CL renal at 0.5 h: 15 mL/min
[19]
  Vd: 45.9 L
[20]
  AUC(0-t) at 72 h: 92.2 µM·h
[21]
  CL renal: 18.3 mL/min
[22]
  AUC at 48 h: 241 µM·h
[23]
  AUC(0-t) at 72 h: 192 µM·h
[24]
  half-life: 10.6 h
[25]
  AUC(0-t) at 72 h: 69 µM·h
[26]
  clearance: 42.7 mL/min
[2]
  dose excreted: 21.8%
[27]
  clearance: 71.2 mL/min
[28]
  Cmax: 11000 nM
[3]
  half-life: 8.5 h

## NC(=O)N1c2ccccc2CC(=O)c2ccccc21 [OXCARBAZEPINE]
[29]
  Tmax: 1 h
[30]
  Cmax: 80 nM
[31]
  AUC: 6.8 µM·h
Plasma
  Drug uptake: 2%
[32]
  Tmax: 0.5 h
[33]
  bioavailability: 99%
[34]
  Cmax: 2000 nM
